Results as given in PubChem BioAssay.
The source made the active and inactive calls.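 The calls were made as follows, unless noted: active = GFP response above 150% of the DMSO level; inconclusive = fewer than 70 events counted for a yeast strain; inactive = the rest.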

Legend:
[1] = RPL19A-GFP modulators, yeast TOR pathway, confirmation, cell-based, S. cerevisiae, flow cytometry, cherry picks, mother/daughter gates (AID 2270;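 active = GFP response below 50% of the DMSO control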); settings: S. cerevisiae RPL19A-GFP strain, 3 h, at 10 µM, stronger effect = lower value, 100 = same GFP as DMSO wells
[2] = LAP4-GFP expression modulators in yeast, confirmation, cell-based, cherry picks, flow cytometry, mother/daughter gates (AID 2271;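 active = GFP response above 150% of the DMSO control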;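 also: ratio of sample to DMSO plate mean so 100% equals DMSO level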); settings: S. cerevisiae LAP4-GFP strain, 3 h, at 10 µM, stronger effect = higher value, 100 means same as DMSO control
How it was run: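 Test system: GFP-fusion yeast strain / Amount: 0.2 OD600 cells / Buffer or medium: SC medium / Dosing: 10 µM single dose / Incubation: compound exposure 3 h at 30 °C, end-over-end rotation / Detection: HT flow cytometry, GFP fluorescence channel / Evaluation: median GFP fluorescence as percent of plate-mean DMSO wells / Control set: DMSO-only negative wells, rapamycin 400 ng/mL positive wells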

[3] = modulators of MEP2-GFP levels in yeast, confirmation, S. cerevisiae, flow cytometry GFP, cherry picks (AID 2272;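 active = GFP response above 150% of the DMSO control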;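 also: ratio of well signal to plate DMSO mean so 100% equals DMSO level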); settings: S. cerevisiae MEP2-GFP strain, 3 h, at 10 µM, stronger effect = higher value
[4] = AGP1-GFP expression modulators, hit retest, confirmation, cell-based, flow cytometry, S. cerevisiae, cherry picks (AID 2273);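 also: median GFP channel fluorescence over the whole cell population gate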; settings: S. cerevisiae AGP1-GFP strain, 3 h, at 10 µM
[5] = modulators of CIT2-GFP expression in yeast, confirmation, S. cerevisiae, GFP fusion, cherry picks, mother/daughter gates (AID 2274); settings: S. cerevisiae CIT2-GFP strain, flow cytometry, 3 h, at 10 µM, stronger effect = higher value
[6] = measured here: daughter cell gate
[7] = measured here: mother cell gate
[8] = measured here: daughter cell gate response
[9] = measured here: mother cell gate response

Row | Structure (SMILES) | GFP response vs DMSO [1] | GFP response vs DMSO [1, 6] | GFP response vs DMSO [1, 7] | GFP response relative to DMSO [2] | GFP response relative to DMSO [2, 8] | GFP response relative to DMSO [2, 9] | GFP response vs DMSO [3] | GFP response, % of DMSO [4] | GFP response, % of DMSO [5] | GFP response, % of DMSO [5, 6] | GFP response, % of DMSO [5, 7]
1 | COc1ccc(-c2[nH]ncc2N=Nc2ccccc2)cc1 | 96.2% (inactive) | 94.3% | 96.6% | 107% (inactive) | 104% | 108% | 94.4% (inactive) | 92.2% (inactive) | 97.2% (inactive) | 98.4% | 93.7%
2 | Cc1ccc(S(=O)(=O)c2ccc([N+](=O)[O-])cn2)cc1 | 93.2% (inactive) | 99.5% | 84.5% | 185% (active) | 156% | 177% | 139% (inactive) | 115% (inactive) | 103% (inactive) | 114% | 93.4%
3 | OC1(c2ccc(F)cc2)CSC(=Nc2cccnc2)N1Cc1ccco1 (stereo not drawn) | 98% (inactive) | 99.6% | 98.7% | 102% (inactive) | 99.7% | 104% | 110% (inactive) | 104% (inactive) | 108% (inactive) | 106% | 108%
4 | O=C(CSc1ccc(-c2ccccn2)nn1)N1CCCCC1 | 99.9% (inactive) | 100% | 99% | 101% (inactive) | 101% | 101% | 99.5% (inactive) | 103% (inactive) | 99.3% (inactive) | 100% | 96.8%
5 | CCCCN(CCCC)S(=O)(=O)c1ccc(C(=O)Nc2nnc(COC)o2)cc1 | 106% (inactive) | 106% | 103% | 131% (inactive) | 140% | 126% | 149% (inactive) | 106% (inactive) | 100% (inactive) | 103% | 101%
6 | Nc1ccc(C(=O)N/N=C/c2ccccc2)cc1 | 105% (inactive) | 102% | 106% | 102% (inactive) | 99.1% | 102% | 101% (inactive) | 108% (inactive) | 100% (inactive) | 101% | 99.3%
7 | O=C(N/N=C/c1cccc(Oc2ccccc2)c1)c1ccncc1 | 96.7% (inactive) | 97.3% | 95.4% | 107% (inactive) | 99% | 108% | 103% (inactive) | 103% (inactive) | 95.8% (inactive) | 97.6% | 96%
8 | Cc1cc(N2CCC(C)CC2)n2nc(C)c(-c3ccccc3)c2n1 | 101% (inactive) | 101% | 101% | 97.7% (inactive) | 93.6% | 97.5% | 104% (inactive) | 98.4% (inactive) | 101% (inactive) | 102% | 99.1%
9 | Cc1c(NC(=O)/C(C#N)=C/c2c(N3CCCCC3)nc3ccccn3c2=O)c(=O)n(-c2ccccc2)n1C | 95% (inactive) | 95.1% | 96.6% | 94.1% (inactive) | 94.4% | 95.1% | 96.2% (inactive) | 109% (inactive) | 101% (inactive) | 105% | 101%
10 | CCOc1ccc(-c2noc(-c3ccncc3)n2)cc1OCC | 96.4% (inactive) | 93.7% | 95.7% | 106% (inactive) | 106% | 106% | 116% (inactive) | 98.8% (inactive) | 102% (inactive) | 103% | 99.3%
11 | Cc1ccc(S(=O)(=O)Nc2cc(Cl)c(O)c3ncccc23)cc1 | 95.2% (inactive) | 94.2% | 97.1% | 122% (inactive) | 120% | 126% | 110% (inactive) | 91.2% (inactive) | 97.8% (inactive) | 100% | 96.8%
12 | COc1ccc(CCNC2=C(Cl)C(=O)N(CCc3ccc(OC)c(OC)c3)C2=O)cc1OC | 99.1% (inactive) | 98.5% | 99.3% | 100% (inactive) | 99.3% | 100% | 108% (inactive) | 101% (inactive) | 95% (inactive) | 98.3% | 93.3%
13 | O=C(OC(c1ccc(NS(=O)(=O)c2ccccc2)cc1)(C(F)(F)F)C(F)(F)F)c1ccccc1 | 100% (inactive) | 101% | 100% | 94.9% (inactive) | 95.1% | 95.1% | 110% (inactive) | 104% (inactive) | 92.2% (inactive) | 95.2% | 91.8%
14 | Cc1ccc(/C=N/Nc2ncc(Cl)cc2Cl)s1 | 86.7% (inactive) | 62.7% | 78.2% | 331% (active) | 202% | 317% | 115% (inactive) | 81.8% (inactive) | 107% (inactive) | 95.4% | 98.5%
15 | O=C(NCc1ccc2c(c1)OCO2)c1nc(S(=O)(=O)Cc2ccccc2)ncc1Cl | 97.8% (inactive) | 96.2% | 97.4% | 109% (inactive) | 102% | 109% | 99.5% (inactive) | 94.5% (inactive) | 99.3% (inactive) | 98.3% | 96.8%
16 | Cc1ccc(N2C(=O)C3C4C=CC(CNC(=S)N5CCN(c6cccc(C)c6)C(C)C5)(O4)C3C2=O)cc1 (stereo not drawn) | 97.3% (inactive) | 97.3% | 96.7% | 92.9% (inactive) | 92.9% | 94.4% | 103% (inactive) | 103% (inactive) | 100% (inactive) | 97.6% | 100%
17 | Cc1ccc(SC(=O)c2c(C)noc2-c2cc(C)on2)cc1 | 103% (inactive) | 102% | 104% | 120% (inactive) | 120% | 121% | 126% (inactive) | 107% (inactive) | 124% (inactive) | 124% | 121%

Row | Structure (SMILES) | GFP response vs DMSO [1] | GFP response vs DMSO [1, 6] | GFP response vs DMSO [1, 7] | GFP response relative to DMSO [2] | GFP response relative to DMSO [2, 8] | GFP response relative to DMSO [2, 9] | GFP response vs DMSO [3] | GFP response, % of DMSO [4] | GFP response, % of DMSO [5] | GFP response, % of DMSO [5, 6] | GFP response, % of DMSO [5, 7]
18 | CCCCOc1cccc(/C=C(\C#N)C(=O)NC2CC2)c1 | 93.5% (inactive) | 92.1% | 92.5% | 117% (inactive) | 114% | 116% | 113% (inactive) | 92.7% (inactive) | 99.7% (inactive) | 99.1% | 96.1%
19 | NS(=O)(=O)c1ccc(S(=O)(=O)c2ccccc2)nc1 | 98.2% (inactive) | 99.1% | 96.9% | 97.9% (inactive) | 97.6% | 97.2% | 102% (inactive) | 95.6% (inactive) | 103% (inactive) | 105% | 102%
20 | O=C(Nc1cccc(O)c1)c1ccc(Br)cc1 | 96% (inactive) | 97% | 97.2% | 98.8% (inactive) | 96.5% | 100% | 102% (inactive) | 103% (inactive) | 102% (inactive) | 102% | 100%
21 | COc1cc(-c2nc3ccccn3c2NCC2CCCO2)ccc1O (stereo not drawn) | 102% (inactive) | 106% | 102% | 93% (inactive) | 95% | 88.7% | 106% (inactive) | 103% (inactive) | 106% (inactive) | 108% | 104%
22 | CCn1c(=O)c(C(=O)Nc2ccsc2C(=O)OC)c(O)c2ccccc21 | 103% (inactive) | 101% | 103% | 93.1% (inactive) | 92.6% | 94.1% | 96.8% (inactive) | 103% (inactive) | 100% (inactive) | 99.2% | 101%
23 | Cc1cc(C)nc(/N=c2/ssnc2Cl)c1 | 88.7% (inactive) | 87.3% | 86.4% | 142% (inactive) | 131% | 143% | 107% (inactive) | 111% (inactive) | 124% (inactive) | 110% | 116%
24 | Cc1cc(NCCCn2ccnc2)n2ncc(-c3ccccc3)c2n1 | 96.6% (inactive) | 99.1% | 96.7% | 95.7% (inactive) | 94.2% | 96.2% | 99% (inactive) | 104% (inactive) | 100% (inactive) | 101% | 101%
25 | Cc1ccc(C(=O)Nc2nnc(CC(=O)N/N=C/c3ccc(O)c(O)c3)s2)cc1 | 97.8% (inactive) | 99% | 95.9% | 94.1% (inactive) | 92.9% | 95.4% | 103% (inactive) | 104% (inactive) | 103% (inactive) | 103% | 104%
26 | COc1ccc(NC(=O)CCc2nc(-c3ccccc3F)no2)cc1 | 95.6% (inactive) | 95.9% | 93.1% | 106% (inactive) | 101% | 106% | 101% (inactive) | 97.7% (inactive) | 97.2% (inactive) | 95.8% | 94.9%
27 | Cc1cc(C)n(C(=O)/C(C#N)=N\Nc2ccccc2[N+](=O)[O-])n1 | 91.7% (inactive) | 71.4% | 88.6% | 138% (inactive) | 98.7% | 154% | 163% (inactive) | 123% (inactive) | 102% (inactive) | 73.6% | 105%
28 | O=[N+]([O-])c1cc(Cl)c2cccnc2c1O | 100% (inactive) | 94.9% | 102% | 174% (active) | 141% | 181% | 118% (inactive) | 100% (inactive) | 99.3% (inactive) | 96.4% | 94.5%
29 | O=C(Cn1cc(/C=C\[N+](=O)[O-])c2ccccc21)Nc1ccccc1 | 97.4% (inactive) | 97.4% | 97.6% | 94.1% (inactive) | 94.4% | 94% | 98.3% (inactive) | 94.7% (inactive) | 99.7% (inactive) | 101% | 99.7%
30 | COc1ccc(OC)c(/C=C/C(=O)c2ccc(Cl)cc2)c1 | 92.2% (inactive) | 91.9% | 92% | 104% (inactive) | 97.6% | 105% | 96.2% (inactive) | 98.5% (inactive) | 101% (inactive) | 101% | 101%
31 | CC(C)c1nnc(NC(=O)c2nc(S(=O)(=O)Cc3ccc(F)cc3)ncc2Cl)s1 | 95.8% (inactive) | 96% | 96.9% | 101% (inactive) | 102% | 99.5% | 99.5% (inactive) | 102% (inactive) | 99.3% (inactive) | 100% | 100%
32 | O=c1[nH]c(CN2CCCCC2)nc2c1C1(CCCCC1)Cc1ccccc1-2 | 100% (inactive) | 100% | 100% | 98.7% (inactive) | 98.7% | 101% | 100% (inactive) | 99.2% (inactive) | 99.1% (inactive) | 96.5% | 98.7%
33 | CCC(C)(C)NC(=O)C(c1cccs1)N(CC1CCCO1)C(=O)Cn1nnc2ccccc21 (stereo not drawn) | 95.3% (inactive) | 95.9% | 94.4% | 98.9% (inactive) | 96% | 99.5% | 101% (inactive) | 102% (inactive) | 101% (inactive) | 105% | 102%
